Source: ChEMBL document CHEMBL4014341, “Discovery of a Human Neuromedin U Receptor 1-Selective Hexapeptide Agonist with Enhanced Serum Stability” (J Med Chem, 2017)
Calls of active or inactive are those of the source. The calls are words filed in the database; no cut-off is given here. Square brackets hold non-standard residues; d marks the D form. Peptide text beside a SMILES is read from it. * marks the point of attachment. Phe(4-NO2) = N[C@@H](Cc1ccc([N+](=O)[O-])cc1)C(=O)O; Bpa = N[C@@H](Cc1ccc(C(=O)c2ccccc2)cc1)C(=O)O; Bip = N[C@@H](Cc1ccc(-c2ccccc2)cc1)C(=O)O; Phe(4-Cl) = N[C@@H](Cc1ccc(Cl)cc1)C(=O)O; αMeW = C[C@](N)(Cc1c[nH]c2ccccc12)C(=O)O; Dip = N[C@H](C(=O)O)C(c1ccccc1)c1ccccc1; Phe(4-F) = N[C@@H](Cc1ccc(F)cc1)C(=O)O; Acetyl(2-thienyl) = O=C(Cc1cccs1)*

Assays:
[1] = molecular target: Neuromedin-U receptor 2 (Homo sapiens) (UniProt Q9GZQ4); assay: Agonist activity at human NMUR2 expressed in CHO cells assessed as induction of Ca2+ flux at 10 nM after 18 hrs by Fluo-4 AM dye based FLIPR assay relative to NMU; assay type: functional, cell-based
Summary of the method: (§1)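 Human NMUR1 or NMUR2 stably expressed in CHO cells was assayed by Fluo-4 AM (4 μM, 40 min) FLIPR calcium flux, with cells seeded 18 h before. Peptides were tested at single concentrations of 0.1, 10 or 100 nM. Maximal response is expressed as % of hNMU at 1000 nM (=100%).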

[2] = molecular target: T1, Neuromedin-U receptor 1 (Homo sapiens) (UniProt Q9HB89); assay: Agonist activity at human NMUR1 expressed in CHO cells assessed as induction of Ca2+ flux at 100 nM after 18 hrs by Fluo-4 AM dye based FLIPR assay relative to NMU; assay type: functional, cell-based; summary of the method: as §1
T1 sequence (whole entry): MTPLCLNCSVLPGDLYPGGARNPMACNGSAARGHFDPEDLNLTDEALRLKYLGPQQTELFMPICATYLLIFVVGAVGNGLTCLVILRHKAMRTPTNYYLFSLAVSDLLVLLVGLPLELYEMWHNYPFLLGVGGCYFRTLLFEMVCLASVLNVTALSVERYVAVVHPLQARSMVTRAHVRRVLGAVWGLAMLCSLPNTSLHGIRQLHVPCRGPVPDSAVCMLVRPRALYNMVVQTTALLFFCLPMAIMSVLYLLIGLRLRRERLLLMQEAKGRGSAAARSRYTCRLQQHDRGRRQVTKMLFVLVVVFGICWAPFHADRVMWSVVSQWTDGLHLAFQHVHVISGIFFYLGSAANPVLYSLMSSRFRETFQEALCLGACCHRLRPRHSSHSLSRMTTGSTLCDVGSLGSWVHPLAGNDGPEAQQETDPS

[3] = molecular target: Neuromedin-U receptor 2 (Homo sapiens) (UniProt Q9GZQ4); assay: Agonist activity at human NMUR2 expressed in CHO cells assessed as induction of Ca2+ flux at 100 nM after 18 hrs by Fluo-4 AM dye based FLIPR assay relative to NMU; assay type: functional, cell-based; summary of the method: as §1
[4] = molecular target: T1, Neuromedin-U receptor 1 (Homo sapiens); assay: Agonist activity at human NMUR1 expressed in CHO cells assessed as induction of Ca2+ flux at 0.1 to 10 nM after 18 hrs by Fluo-4 AM dye based FLIPR assay relative to NMU; assay type: functional, cell-based; summary of the method: as §1
[5] = molecular target: Neuromedin-U receptor 2 (Homo sapiens) (UniProt Q9GZQ4); assay: Agonist activity at human NMUR2 expressed in CHO cells assessed as induction of Ca2+ flux at 0.1 uM after 18 hrs by Fluo-4 AM dye based FLIPR assay relative to NMU; assay type: functional, cell-based; summary of the method: as §1
[6] = molecular target: Prothrombin (Homo sapiens, UniProt P00734); assay: Drug metabolism in human serum treated with (S)-2-((S)-1-((S)-2-((S)-2-((S)-3-(1H-indol-3-yl)-2-(2-(thiophen-2-yl)acetamido)propanamido)-3-(1H-indol-3-yl)-2-methylpropanamido)-5-guanidinopentanoyl)pyrrolidine-2-carboxamido)-5-guanidinopentanoic acid assessed as thrombin-mediated metabolite formation at 1 mM after 120 mins by RP-HPLC analysis; assay type: ADME; conditions: 2 h, 1000 µM
[7] = species on record: Rattus norvegicus; assay: Stability in rat serum at 1 mM at 120 mins by RP-HPLC/MS analysis
[8] = molecular target: T1, Neuromedin-U receptor 1 (Homo sapiens); assay: Agonist activity at human NMUR1 expressed in CHO cells assessed as induction of Ca2+ flux at 0.1 nM after 18 hrs by Fluo-4 AM dye based FLIPR assay relative to NMU; assay type: functional, cell-based; summary of the method: as §1
[9] = molecular target: T2, Neuromedin-U receptor 1 (Mus musculus, UniProt O55040); assay: Agonist activity at mouse NMUR1 expressed in HEK293 cells assessed as induction of calcium mobilization after 18 hrs by Fluo-4 AM dye based FLIPR assay; assay type: functional, cell-based
T2 sequence (O55040 whole entry): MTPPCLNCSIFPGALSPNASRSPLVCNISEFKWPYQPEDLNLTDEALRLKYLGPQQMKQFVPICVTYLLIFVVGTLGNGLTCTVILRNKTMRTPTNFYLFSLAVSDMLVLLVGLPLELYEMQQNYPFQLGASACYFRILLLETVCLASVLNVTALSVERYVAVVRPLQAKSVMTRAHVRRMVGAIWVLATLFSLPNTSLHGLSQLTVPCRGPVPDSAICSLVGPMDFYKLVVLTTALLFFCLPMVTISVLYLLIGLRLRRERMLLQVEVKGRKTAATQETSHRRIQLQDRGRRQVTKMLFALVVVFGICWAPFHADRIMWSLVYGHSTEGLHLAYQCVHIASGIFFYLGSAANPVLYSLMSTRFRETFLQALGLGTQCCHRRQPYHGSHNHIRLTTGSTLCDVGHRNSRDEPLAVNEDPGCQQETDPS

[10] = molecular target: Neuromedin-U receptor 2 (Homo sapiens) (UniProt Q9GZQ4); assay: Agonist activity at human NMUR2 expressed in CHO cells assessed as induction of Ca2+ flux at 0.1 to 10 nM after 18 hrs by Fluo-4 AM dye based FLIPR assay relative to NMU; assay type: functional, cell-based; summary of the method: as §1
[11] = AUC in Wistar rat at 1 mg, iv up to 240 mins by LC/MS analysis; assay type: ADME, organism-based; design: dose 1 mg, time < 4 hr, route intravenous; conditions: in vivo
[12] = Clearance in Wistar rat at 1 mg, iv up to 240 mins by LC/MS analysis; assay type: ADME, organism-based; conditions: in vivo
[13] = MRT in Wistar rat at 1 mg, iv by LC/MS analysis; assay type: ADME, organism-based; conditions: in vivo

Neuromedin-U receptor 2 (Homo sapiens), sequence (Q9GZQ4 whole entry): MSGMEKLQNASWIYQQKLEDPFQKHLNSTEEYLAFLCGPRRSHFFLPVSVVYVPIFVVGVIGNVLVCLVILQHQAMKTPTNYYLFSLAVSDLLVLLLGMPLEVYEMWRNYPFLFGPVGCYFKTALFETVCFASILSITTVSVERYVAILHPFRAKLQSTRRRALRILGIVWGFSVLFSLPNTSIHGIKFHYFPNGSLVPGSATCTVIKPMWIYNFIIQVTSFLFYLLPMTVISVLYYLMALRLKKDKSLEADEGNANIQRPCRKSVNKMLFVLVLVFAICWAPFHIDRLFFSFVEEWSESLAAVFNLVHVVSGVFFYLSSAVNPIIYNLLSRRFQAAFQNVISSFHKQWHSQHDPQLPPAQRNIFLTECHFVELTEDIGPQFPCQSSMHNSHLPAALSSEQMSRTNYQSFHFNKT

For `N=C(N)NCCC[C@H](NC(=O)[C@@H]1CCCN1C(=O)[C@H](CCCNC(=N)N)NC(=O)[C@H](Cc1ccc(Cl)cc1)NC(=O)[C@H](Cc1c[nH]c2ccccc12)NC(=O)Cc1cccs1)C(=O)N[C@@H](CC(N)=O)C(N)=O` ({Acetyl(2-thienyl)}-W[Phe(4-Cl)]RPRN-NH2), the Activity [1] was “Active”.
In the case of `N=C(N)NCCC[C@H](NC(=O)[C@@H]1CCCN1C(=O)[C@H](CCCNC(=N)N)NC(=O)[C@@H](NC(=O)[C@H](Cc1c[nH]c2ccccc12)NC(=O)Cc1cccs1)C(c1ccccc1)c1ccccc1)C(=O)N[C@@H](CC(N)=O)C(N)=O` ({Acetyl(2-thienyl)}-W[Dip]RPRN-NH2), the Activity [2] is reported as “inactive” and the Activity [3] is reported as “inactive”.
In the case of `COc1ccc(C[C@H](NC(=O)[C@H](Cc2c[nH]c3ccccc23)NC(=O)Cc2cccs2)C(=O)N[C@@H](CCCNC(=N)N)C(=O)N2CCC[C@H]2C(=O)N[C@@H](CCCNC(=N)N)C(=O)N[C@@H](CC(N)=O)C(N)=O)cc1` ({Acetyl(2-thienyl)}-WY(Me)RPRN-NH2), the Activity [1] is reported as “inactive”.
In the case of `C[C@@](Cc1c[nH]c2ccccc12)(NC(=O)[C@H](Cc1c[nH]c2ccccc12)NC(=O)Cc1cccs1)C(=O)N[C@@H](CCCNC(=N)N)C(=O)N1CCC[C@H]1C(=O)N[C@@H](CCCNC(=N)N)C(=O)O` ({Acetyl(2-thienyl)}-W[αMeW]RPR-OH), the Activity [4] is reported as “Active”, the Activity [5] is reported as “inactive” and the Drug metabolism [6] is reported as “Metabolite_Detected”. For the same compound, the remaining at 2 h, 1000 µM [7] was 101%.
In the case of `N=C(N)NCCC[C@H](NC(=O)[C@@H]1CCCN1C(=O)[C@H](CCCNC(=N)N)NC(=O)[C@H](Cc1ccc(-c2ccccc2)cc1)NC(=O)[C@H](Cc1c[nH]c2ccccc12)NC(=O)Cc1cccs1)C(=O)N[C@@H](CC(N)=O)C(N)=O` ({Acetyl(2-thienyl)}-W[Bip]RPRN-NH2), the Activity [1] is reported as “inactive” and the Activity [8] is reported as “Active”.
For `N=C(N)NCCC[C@H](NC(=O)[C@@H]1CCCN1C(=O)[C@H](CCCNC(=N)N)NC(=O)[C@H](Cc1ccc([N+](=O)[O-])cc1)NC(=O)[C@H](Cc1c[nH]c2ccccc12)NC(=O)Cc1cccs1)C(=O)N[C@@H](CC(N)=O)C(N)=O` ({Acetyl(2-thienyl)}-W[Phe(4-NO2)]RPRN-NH2), the Activity [1] was “inactive”.
For `N=C(N)NCCC[C@H](NC(=O)[C@@H]1CCCN1C(=O)[C@H](CCCNC(=N)N)NC(=O)[C@H](Cc1ccc(C(=O)c2ccccc2)cc1)NC(=O)[C@H](Cc1c[nH]c2ccccc12)NC(=O)Cc1cccs1)C(=O)N[C@@H](CC(N)=O)C(N)=O` ({Acetyl(2-thienyl)}-W[Bpa]RPRN-NH2), the Activity [1] was “inactive” and the Activity [8] was “Active”.
In the case of `CC(C)C[C@H](NC(=O)[C@H](Cc1ccccc1)NC(=O)[C@H](Cc1ccc(O)cc1)NC(=O)CNC(=O)[C@H](CCCCN)NC(=O)[C@H](CO)NC(=O)[C@H](CCC(N)=O)NC(=O)CNC(=O)[C@@H](NC(=O)[C@H](CO)NC(=O)[C@@H]1CCCN1C(=O)[C@H](CO)NC(=O)[C@H](CCC(N)=O)NC(=O)[C@H](Cc1ccc(O)cc1)NC(=O)[C@H](CCC(=O)O)NC(=O)[C@H](C)NC(=O)[C@H](CCCCN)NC(=O)[C@@H](N)Cc1ccccc1)C(C)C)C(=O)N[C@@H](Cc1ccccc1)C(=O)N[C@@H](CCCNC(=N)N)C(=O)N1CCC[C@H]1C(=O)N[C@@H](CCCNC(=N)N)C(=O)N[C@@H](CC(N)=O)C(N)=O` (H-FKAEYQSPSVGQSKGYFLFRPRN-NH2), the EC50 [9] is reported as 0.42 nM.
In the case of `N=C(N)NCCC[C@H](NC(=O)[C@@H]1CCCN1C(=O)[C@H](CCCNC(=N)N)NC(=O)[C@H](Cc1ccc(F)cc1)NC(=O)[C@H](Cc1c[nH]c2ccccc12)NC(=O)Cc1cccs1)C(=O)N[C@@H](CC(N)=O)C(N)=O` ({Acetyl(2-thienyl)}-W[Phe(4-F)]RPRN-NH2), the Activity [4] is reported as “Active”, the Activity [10] is reported as “Active” and the AUC at 4 h [11] is reported as 5300 ng·h/mL. For the same compound, the clearance [12] was 3.19 mL/min and the MRT [13] was 11.5 min.
